Measurements from PubChem BioAssay.
Values joined by “and” are separate entries in the source; they are usually repeats but may differ in a detail not shown here. Identical values can stand only once. Active and inactive are the calls of the source.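 How the source made its calls, unless noted: active means inhibition at or above 50% relative to wild type and mutant plate controls; inactive means inhibition below 50%.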

Test: inhibitors of larval lipid processing in zebrafish, primary screen, whole organism, PED6 fluorescence, gall bladder and intestine (AID 686;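 active means a full or partial loss of lipid-probe fluorescence in the fish gall bladder, intestine or both, judged by eye; inactive means no fluorescence loss, or compound toxic to the fish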;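 further: larvae 5 to 7 days old with five fish per well; signal comes from phospholipase A2 cleavage of quenched PED6 carried via bile; overnight exposure to compound and PED6 before scoring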)
Conditions: Zebrafish larvae PED6 lipid processing, fluorescence scoring; screened at 20 µM (by protocol)
Summary of the method: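 System: live zebrafish larvae aged 5-7 days, whole organism; measure: graded gall bladder and intestinal fluorescence inhibition per well; incubation: overnight exposure; reagent: ingested quenched lipid PED6 at 100 nM; signal: By-eye fluorescence microscopy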

SMILES | outcome
COc1ccc2c(c1)n([O-])c1c([n+]2=O)CCC1 | inactive
COc1ccc2c(c1)[nH]c1c(=O)n(CC3CCCO3)cnc12 (stereo not drawn) | inactive
CC(=O)c1c(OCC(=O)O)ccc2c(C)cc(=O)oc12 | inactive
O=C1C2ON(c3ccccc3)C(c3cccnc3)C2C(=O)N1c1ccccc1 (stereo not drawn) | inactive
CCCCCn1c2nc3ccccc3nc2c2c(=O)n(CC(C)C)cnc21 | inactive
Cc1nc2c(o1)CCc1ccccc1C2O (stereo not drawn) | inactive
Clc1ccc(-n2ncc3c(NCCCn4ccnc4)ncnc32)cc1 | inactive
Nc1nnnn1/N=C/c1ccccn1 | inactive
c1ccc(CN2CCN(c3ncnc4c3[nH]c3ccccc34)CC2)cc1 | active; weak signal in intestine only
Cc1cc2c(c(=O)o1)C(Cc1ccccc1)C(C#N)=C(N)O2 (stereo not drawn) | inactive
COc1cc(NC(=O)NC(C)(C(F)(F)F)C(F)(F)F)cc(OC)c1OC | inactive
Cc1c(O)c(CN2CCCCC2)cc2c3c(c(=O)oc12)CCC3 | inactive
CCOC(=O)c1[nH]c2ccc(Br)cc2c1NC(=O)CNC | inactive
COc1ccc(CCn2c(=N)c(C(=O)NCc3ccco3)cc3c(=O)n4ccccc4nc32)cc1 | inactive
CN(C)/C=C1\N=C(c2ccc(Cl)cc2Cl)OC1=O | inactive
Cc1ccc(/C=N/n2nnnc2N)o1 | inactive
COc1ccccc1N=Cc1nc(-c2ccccc2)oc1OC(C)=O | inactive
Cc1ccc2[nH]c3c(N4CCOCC4)ncnc3c2c1 | inactive
CC(=O)C1=C(O)C(=O)N(c2ccc(C(=O)O)cc2)C1c1ccccc1 (stereo not drawn) | inactive
COc1ccccc1Nc1ncnc2c1cnn2-c1cccc(C)c1 | inactive

Test: loss of swimming-algae plug formation – whole organism, Chlamydomonas reinhardtii, WT vs cilia-less mutant, absorbance, 96-well, primary screen (AID 463189);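 further: 0% = wild type cc124 cells in DMSO and 100% = ciliumless bld1 mutant cells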
Conditions: Chlamydomonas reinhardtii gravitaxis, OD600 absorbance, 2 days; at 10 µM; active compounds read high

SMILES | inhibition
Cc1nnc2n(-c3ccccc3)c(=O)c3c4c(sc3n12)CCCC4 | 24.9% (inactive)
Cc1c(NC(=O)c2ccc(=O)oc2)c(=O)n(-c2ccccc2)n1C | 23.3% (inactive)
Cc1nc2sc(C#N)c(N)c2c2c1CCCC2 | 3.68% (inactive)
Fc1ccc(-c2cnc[nH]2)cc1 | -0.515% (inactive)
CC(CCc1ccccc1)NCC(O)c1ccc(O)c(C(N)=O)c1 (stereo not drawn) | 10.1% (inactive) and -0.75% (inactive)
CCOC(=O)c1ccc2nc(NC(NC(C)=O)(C(=O)OC)C(F)(F)F)sc2c1 (stereo not drawn) | -10.3% (inactive)
COc1cccc(N2C(=O)C(O)=C(C(C)=O)C2c2ccc(OC)c(OC)c2)c1 (stereo not drawn) | -2.64% (inactive)
CCCCOc1ccccc1C(=O)NCCCC(=O)O | 20.4% (inactive)
COc1ccc(CCn2c(=N)c(C#N)cc3c(=O)n4ccccc4nc32)cc1 | 32.6% (inactive)
O=C(NC1CCS(=O)(=O)C1)c1c(NC(=O)C2COc3ccccc3O2)sc2c1CCCC2 (stereo not drawn) | 30.5% (inactive)
Cc1nn(-c2ccccc2)c2c1C(=O)NC(=O)C(C)(C)C2 | -12.8% (inactive)
O=C(Nc1ccccn1)NC(C(F)(F)F)C(F)(F)F | 12.6% (inactive)
CCC(NC(=O)Nc1cc(OC)c(OC)c(OC)c1)(C(F)(F)F)C(F)(F)F | 8.7% (inactive)
COC(=O)C(NC(C)=O)(Nc1ccccn1)C(F)(F)F (stereo not drawn) | -7.72% (inactive)
CC1(C)CNC(=O)c2sc(N3CCOCC3)nc2C1 | 0.902% (inactive)
CCN1CCc2c(C#N)c(N3CCCCC3)nc(NCc3ccccc3)c2C1 | 23.7% (inactive)
CCOC(=O)CNC(=O)Nc1ccccc1C(=O)OC | -5.32% (inactive)
CCn1nc(NC(=O)c2cccnc2)c2cc3ccccc3nc21 | 3.52% (inactive)
Cn1c(=O)n(Cc2ccccc2)c(=O)c2c1nc(NCC1CCCO1)n2Cc1ccccc1 (stereo not drawn) | -18.5% (inactive)
COc1ccc2c(c1)n([O-])c1c([n+]2=O)CCC1 | -9.94% (inactive)
COc1ccc2c(c1)[nH]c1c(=O)n(CC3CCCO3)cnc12 (stereo not drawn) | 0.053% (inactive)
CC(=O)c1c(OCC(=O)O)ccc2c(C)cc(=O)oc12 | 19.8% (inactive)
O=C1C2ON(c3ccccc3)C(c3cccnc3)C2C(=O)N1c1ccccc1 (stereo not drawn) | -4.82% (inactive)
CCCCCn1c2nc3ccccc3nc2c2c(=O)n(CC(C)C)cnc21 | 16.4% (inactive)
Cc1nc2c(o1)CCc1ccccc1C2O (stereo not drawn) | 19.1% (inactive)
Clc1ccc(-n2ncc3c(NCCCn4ccnc4)ncnc32)cc1 | -3.19% (inactive)
Nc1nnnn1/N=C/c1ccccn1 | 26.1% (inactive)
c1ccc(CN2CCN(c3ncnc4c3[nH]c3ccccc34)CC2)cc1 | 21.2% (inactive)
